Laboratory results from ChEMBL document CHEMBL1759837, “Studies on chemical modification and biology of a natural product, gambogic acid (III): determination of the essential pharmacophore for biological activity” (Eur J Med Chem, 2011).

Assays:
Assay type in all cases: functional, cell-based
[1] = system: SMMC-7721; experiment: Antiproliferative activity against human SMMC7721 cells after 24 hrs by MTT assay; details: SMMC-7721, 24 h
Outline: (§1)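 Cells grown at 37 °C in humidified 5% CO2 with benzylpenicillin and streptomycin. Compounds came from 0.01 mol/L DMSO stocks and were tested at eight two-fold dilutions in triplicate, with medium-only controls, for 24 h. MTT absorbance was read at 570 nm. Survival = A_treatment/A_control × 100. IC50 is the concentration giving 50% viability inhibition, as the mean of two separate experiments.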

[2] = system: HepG2; experiment: Antiproliferative activity against human HepG2 cells after 24 hrs by MTT assay; details: HepG2, 24 h
Outline: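 Tetrazolium MTT viability test; cells exposed to compound 24 h, absorbance read at 570 nm. Survival ratio = A treated / A control × 100%; IC50 is the concentration giving 50% loss of viability. Eight concentrations in two-fold dilutions, triplicate wells, mean of two separate experiments. Compounds dissolved in DMSO (0.01 mol/L stock); control wells received medium only.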

[3] = system: BGC-823; experiment: Antiproliferative activity against human BGC823 cells after 24 hrs by MTT assay; details: BGC-823, 24 h; outline: as §1
[4] = system: MCF7; experiment: Antiproliferative activity against human MCF7 cells after 24 hrs by MTT assay; details: MCF7, 24 h; outline: as §1

IC50 [1]: 147 µM | IC50 [2]: 95 µM | IC50 [3]: 81.1 µM | IC50 [4]: 68.3 µM
SMILES: CC(C)=CCC12OC(C)(C)C3CC(C=C4C(=O)CC(C)OC431)C2=O (centres undefined)
